Measured values collected from several papers.
Compare with care: the assays were run in different laboratories. In brackets after ≈: the same amount, converted by molar mass.

| SMILES | target or system | observed | technique | tested at | time | quantity | value |
| --- | --- | --- | --- | --- | --- | --- | --- |
| O=C1O[C@H]([C@@H](O)CO)C(O)=C1O | – | DPPH scavenging | – | – | – | IC50 | 4960 nM |
| O=C(O)c1cn(C2CC2)c2cc(N3CCNCC3)c(F)cc2c1=O | Haemophilus influenzae | microbial growth | – | – | – | MIC90 | 0.03 µg/mL (≈ 0.0905 µM) |
| CCc1ccc(NC(=O)Cc2c[nH]c3ccccc23)cc1 | – | DPPH scavenging | – | – | – | IC50 | 1920 nM |
| CC(C)C[C@H](NC(=O)[C@H](Cc1ccccc1)NC(=O)c1cnccn1)B(O)O | NCI-H441 | cell growth or viability | ATP luminescence | – | – | IC50 | 9 nM |
| CC1(C)S[C@@H]2[C@H](NC(=O)[C@H](N)c3ccccc3)C(=O)N2[C@H]1C(=O)O | Haemophilus influenzae | microbial growth | – | – | – | MIC90 | 128 µg/mL (≈ 366 µM) |
| O=C(Cc1c[nH]c2ccccc12)Nc1ccc(F)c(F)c1 | – | DPPH scavenging | – | – | – | IC50 | 1420 nM |
| CC(=O)Nc1cccc(-n2c(=O)n(C3CC3)c(=O)c3c(Nc4ccc(I)cc4F)n(C)c(=O)c(C)c32)c1 | SW-620 | cell growth or viability | resazurin | 390 pM | 72 h | viability | 94.8% |
| COc1cc(Nc2nccc(-c3cnn4nc(OC)ccc34)n2)cc(C(F)(F)F)c1 | SJSA-1 | cell growth or viability | ATP luminescence | – | – | IC50 | 510 nM |
